Source: PubChem (several laboratories)
Compounds with a hit are over-represented: about 1.4% of the library has one in this group of screens.
PG9 Ab binder: PG9 antibody binding by small molecule; TR-FRET gp120-PG9 antibody binding; hit rate 0.43% among 360,000; inhibition, % at 6.7 µM; in the data active means inhibition above about 8.5%
Rev-erbA mod: Rev-erb alpha (human) modulation; hit rate 0.79% among 370,000; activity, % at 10 µM; Rev-erbα–FITC-DNA binding, fluorescence polarization, 90 min; AID 1259318;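 active means activity above about 14%, limit read from the data; passing the limit was not always enough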;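 further: 0% = DMSO wells with 35 nM protein and 100% = DMSO wells with 750 nM protein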
NR2E3 ag-1: activates human photoreceptor nuclear receptor NR2E3 | Q9Y5X4 | GST-NR2E3/biotin-RetCOR TR-FRET, 1536-well | inhibition of corepressor binding, % at 4.78 µM | hit rate 0.12% among 320,000 | AID 2300;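 active means percent inhibition above the cutoff of mean plus 3 SD of all tested compounds, set per screening campaign, cut at about 20% in these data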;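 further: 0% = DMSO wells and 100% = biotin wells as full block of FRET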
Target sequence (Q9Y5X4 whole entry, looked up): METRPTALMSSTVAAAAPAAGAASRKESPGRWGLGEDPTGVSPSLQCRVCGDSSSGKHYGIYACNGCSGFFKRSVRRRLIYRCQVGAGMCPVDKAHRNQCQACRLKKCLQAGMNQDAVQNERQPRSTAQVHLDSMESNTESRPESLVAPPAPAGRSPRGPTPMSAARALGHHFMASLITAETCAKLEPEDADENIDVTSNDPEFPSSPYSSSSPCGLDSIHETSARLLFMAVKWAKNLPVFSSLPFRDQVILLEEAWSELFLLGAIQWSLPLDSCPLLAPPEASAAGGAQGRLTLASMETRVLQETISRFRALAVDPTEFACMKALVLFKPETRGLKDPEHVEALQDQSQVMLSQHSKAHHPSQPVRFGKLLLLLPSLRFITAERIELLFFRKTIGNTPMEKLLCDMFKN
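Format: 1536-well format; test system: GST-NR2E3 and biotin-RetCOR proteins; read-out basis: percent inhibition of TR-FRET ratio; timing: 5 h incubation at 4 °C; detection: time-resolved FRET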
NR2E3 ag-2: human photoreceptor-specific nuclear receptor agonism; CHO-S Gal4-NCOR/VP16-NR2E3 two-hybrid, luciferase; AID 602229; hit rate 0.35% among 360,000; inhibition of corepressor binding, % at 3.98 µM;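 active means inhibition above the mean of all tested compounds plus 3 SD, cut at about 70% in these data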;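 further: 0% = DMSO with NR2E3 transfected cells and 100% = cells lacking NR2E3 construct; higher means lower luciferase signal from less NR2E3 corepressor binding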
NR1D1 mod conf: confirmation of modulators of human Rev-erb alpha DNA binding | Rev-erb alpha FITC-DNA binding, fluorescence polarization, 90 min | AID 1259319 | shares compounds with Rev-erbA mod | hit rate 61% among 3,000 | activation, % at 25 µM;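 active means activation at or above a set limit, or at least 3 SD above the negative control mean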;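 further: 0% = 35 nM protein with DMSO and 100% = 750 nM protein high control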
RORg DNA counter: RORgamma DNA-binding activity, dose-response counter-screen | shares compounds with Rev-erbA mod | purified RORgamma protein-FITC-DNA binding, fluorescence polarization | IC50, µM | hit rate 8% among 910;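 active means Compounds whose fitted half-maximal concentration for disrupting protein-DNA binding is below 10 micromolar; the record names Rev-erb in its text, so the target is in doubt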
An asterisk follows results filed as active; i = inactive; / = no result shown.

SMILES | PG9 Ab binder | Rev-erbA mod | NR2E3 ag-1 | NR2E3 ag-2 | NR1D1 mod conf | others
COC(=O)CN(c1ccccc1F)S(=O)(=O)c1ccc(C)cc1 | -2 | -2 | -1 | 8 | /
COC(=O)c1c(-c2ccccc2)csc1NC1=NS(=O)(=O)c2ccccc21 | -2 | 31* | 1 | -119 | 12
COc1ccc(NC(=O)c2cc3sccc3n2Cc2ccc(F)cc2)cc1OC | 0 | 2 | 2 | -30 | /
CCn1c(SCC(=O)Nc2ccc(C(C)=O)cc2)nc2nc3c(cc2c1=O)CCCC3 | 0 | 17* | -2 | -48 | 5
CCC[C@H]1[C@@H](N(C)Cc2cccs2)CC[C@@]23CCCN2C(=O)CCC[C@@H]13 | / | 43* | / | / | 52* | RORg DNA counter=>40
CCc1ccc(NC(=O)CNC(=O)c2nn(-c3ccc(OC)cc3)c(=O)c3ccccc23)cc1 | 3 | 18 | 1 | 3 | /
CCOC(=O)C1Nc2c(F)cc(C)cc2C2c3ccccc3CC12 (centres undefined) | -3 | 109* | 1 | 15 | 44*
CC(=O)c1cccc(S(=O)(=O)N2CCN(c3nc4cc(C)cc(C)c4cc3C#N)CC2)c1 | 0 | 174* | 1 | -4 | 137*
COc1ccc(-c2cc3c(=O)n(CC(=O)NCCCN4CCC(Cc5ccccc5)CC4)ncn3n2)cc1 | -1 | 6 | 3 | 0 | /
O=C(Nc1ccccc1N1CCOCC1)C1(c2ccc(Cl)cc2)CCC1 | -1 | 20* | 2 | 13 | 9
O=c1c(Cl)c(Nc2cccc(Cl)c2)cnn1-c1nc2ccccc2s1 | -2 | 19* | 10 | -54 | 10
COc1cc2c(C)nc3c(c(C)nn3-c3ccccc3)c2cc1OC | -1 | 21* | 2 | -26 | -3
Cc1cc(Br)ccc1SCC(=O)OCC(=O)NCc1ccco1 | -1 | -11 | 2 | 11 | /
Cc1ccc(NS(=O)(=O)c2c(C(=O)N3CCCCCC3)c(C)n(C)c2C)cc1C | -3 | -3 | 1 | -6 | /
Cc1cc(C)cc(N2CC(O)=C(c3nc4ccccc4c(=O)[nH]3)C2=N)c1 | 6 | 21* | -25 | -33 | 33* | RORg DNA counter=>40
CCc1cc2c(=O)c(-c3cnn(-c4ccccc4)c3)c(C)oc2cc1OCC(=O)Nc1ccc(F)c(F)c1 | -1 | 31* | -1 | -34 | 13
O=C(Nc1cccc(-c2nc3ccccc3o2)c1)c1ccc(N2C(=O)C3C4C=CC(C4)C3C2=O)cc1 (centres undefined) | -2 | 10 | -2 | -7 | /
Nc1ccc(-c2c3ccc(=O)cc-3oc3cc(O)ccc23)cc1C(=O)O | -6 | 187* | -2 | -44 | 240* | RORg DNA counter=>40
CC1CCc2sc(C(=O)Nc3nnc(SCc4ccc(F)cc4)s3)cc2C1 (centres undefined) | 8 | 30* | 2 | -42 | 17
O=C(Cc1c(O)c2ccccc2[nH]c1=O)NCc1ccc(F)cc1 | 1 | -1 | 0 | -6 | /
CCCCOC(=O)c1cc(C)nc2ccc(Br)cc12 | 7 | 44* | 5 | 6 | 33* | RORg DNA counter=>40
Cc1ccc(NC(=O)c2c(C)noc2-c2snnc2C)cc1 | -1 | 8 | 3 | -19 | /
COc1cccc(NC(=O)N2CCc3nc(NCc4cccc(Oc5ccccc5)c4)ncc3C2)c1 | 0 | 4 | / | 37 | /
COC(=O)c1cc2c(c3c4cc(F)ccc4n(S(=O)(=O)c4cccc(C)c4)c13)C(=O)N(Cc1ccc(N(C)C)cc1)C2 | -1 | 27* | / | / | 1
CCOC(=O)C1CCN(C(c2cc3ccc(C)c(C)c3[nH]c2=O)c2nnnn2C2CCCCC2)CC1 (centres undefined) | -2 | 69* | -2 | 2 | 97*
SMILES | PG9 Ab binder | Rev-erbA mod | NR2E3 ag-1 | NR2E3 ag-2 | NR1D1 mod conf | others
CCOC(=O)C1=C(C)NC(C)=C(C(=O)OCC)C1C(=O)OCC(=O)N1CC(C)OC(C)C1 (centres undefined) | -2 | 3 | 3 | 9 | /
O=S(=O)(c1c(F)cccc1F)C1CCN(S(=O)(=O)c2ccc3c(c2)OCCO3)CC1 | 1 | 1 | / | 5 | /
CCn1cc(/C=C/c2cc[n+](C)cc2)c2ccccc21 | -16 | 179* | -8 | -9 | 160* | RORg DNA counter=>40
N#Cc1c(NC(=O)CSc2ncn[nH]2)sc2c1CCCCC2 | -2 | -3 | 2 | 46 | /
CN1C(=O)c2cc(NC(=O)c3ccccc3)ccc2OC[C@H]2O[C@@H](CC(=O)NCC3CC3)CC[C@@H]21 | / | 34* | / | / | 22*
CCOC(=O)c1ccccc1NC(=O)c1cn(-c2ccc(C)c(C)c2)c(=O)c2ccccc12 | 1 | 0 | 4 | -27 | /
O=C(NCCCn1ccnc1)c1cc(-c2cccnc2)nc2ccc(Br)cc12 | 6 | -1 | 5 | -3 | /
O=C(O)CC12CC3CC(C1)CC(n1ncc(N4CCC5(CC4)OCCO5)c(Cl)c1=O)(C3)C2 | 0 | -1 | 1 | -14 | /
O=[N+]([O-])c1cccc(N(CC(O)CN2CCCC2)S(=O)(=O)c2ccccc2)c1 (centres undefined) | 0 | -1 | 3 | -3 | /
CCc1nnc(NC(=O)CSc2nc3cc4c(cc3cc2CC)OCCO4)s1 | 2 | 90* | 2 | -9 | 36* | RORg DNA counter=>40
COc1ccc(-c2ccc(-c3noc(-c4ccccc4)n3)c(OC)n2)cc1 | -2 | 22* | 0 | -23 | 18*
COc1ccc2[nH]cc(/C=C/c3cc[n+](C)cc3)c2c1 | -23 | 69* | -13 | 22 | 58* | RORg DNA counter=>40
COc1ccc(NC(=O)c2sc(=O)n(Cc3ccc(SC)cc3)c2C)cc1OC | -2 | -2 | / | -28 | /
N#Cc1ccc(Oc2ccc(-c3cnc4ccccc4n3)cc2)cc1C#N | 0 | 51* | -3 | -29 | 30*
CCCCC(=O)N=c1sc2c(OC)ccc(OC)c2n1C | -1 | 23* | 3 | -11 | 8
O=C(CSc1nnc(-c2ccc(Cl)cc2)n1-c1ccccc1)Nc1ccc(Oc2ccccc2)cc1 | / | 22* | / | / | 10
CC1(CN2CCCC2)CCC(NC(=O)C(c2ccccc2)c2ccccc2)C(C)(C)O1 (centres undefined) | 0 | -1 | / | 0 | /
COc1ccccc1C(=O)Nc1nnc(S(=O)(=O)N2CCN(c3ccc(F)cc3)CC2)s1 | -1 | 18* | 2 | -25 | 2
CN(C)c1cc(C(F)(F)F)nc(-c2ccccn2)n1 | 0 | 4 | -2 | -15 | /
CCOc1ccc(C(CC(=O)O)NC(=O)c2sc3ccccc3c2Cl)cc1 (centres undefined) | 8 | 5 | 9 | 0 | /
CCCc1c(C)nc2ccccc2c1SCCC#N | 0 | 2 | 0 | -8 | /
COC(=O)c1sc(NC(=S)NC(=O)c2ccccc2)nc1C | -1 | 23 | -5 | -19 | /
O=C(CCN1C(=O)S/C(=C\c2ccc(Cl)cc2)C1=O)Nc1ccc(C(=O)O)cc1 | -4 | 1 | 2 | -20 | /
CCNC(=O)N(C)[C@H]1C[C@H]2c3[nH]c4c(-c5cccc(C)c5)cccc4c3CCN2C(=O)[C@H]1[C@H](C)O | / | 5 | / | / | /
COc1ccccc1S(=O)(=O)N(C)C[C@@H]1OCc2cn(nn2)CCCC(=O)N([C@@H](C)CO)C[C@H]1C | -1 | 5 | / | -22 | /
COc1ccc(-c2ccc(C#N)c(SCC(=O)OCc3ccccc3)n2)cc1OC | 2 | 5 | -1 | -12 | /
